TRPC4 block – blocks the mouse TRPC4 cation channel | Q9QUQ5 | HEK293 TRPC4beta/mu-opioid, DAMGO-evoked Fluo4 calcium flux; hits give low values | B-score at 10 µM | 0.39% of 300,000 active | AID 2247;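 active = B-score over 3 SD under the library average, no early fluorescence shift, positive overall ratio signal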
Target sequence (Q9QUQ5 whole entry, looked up): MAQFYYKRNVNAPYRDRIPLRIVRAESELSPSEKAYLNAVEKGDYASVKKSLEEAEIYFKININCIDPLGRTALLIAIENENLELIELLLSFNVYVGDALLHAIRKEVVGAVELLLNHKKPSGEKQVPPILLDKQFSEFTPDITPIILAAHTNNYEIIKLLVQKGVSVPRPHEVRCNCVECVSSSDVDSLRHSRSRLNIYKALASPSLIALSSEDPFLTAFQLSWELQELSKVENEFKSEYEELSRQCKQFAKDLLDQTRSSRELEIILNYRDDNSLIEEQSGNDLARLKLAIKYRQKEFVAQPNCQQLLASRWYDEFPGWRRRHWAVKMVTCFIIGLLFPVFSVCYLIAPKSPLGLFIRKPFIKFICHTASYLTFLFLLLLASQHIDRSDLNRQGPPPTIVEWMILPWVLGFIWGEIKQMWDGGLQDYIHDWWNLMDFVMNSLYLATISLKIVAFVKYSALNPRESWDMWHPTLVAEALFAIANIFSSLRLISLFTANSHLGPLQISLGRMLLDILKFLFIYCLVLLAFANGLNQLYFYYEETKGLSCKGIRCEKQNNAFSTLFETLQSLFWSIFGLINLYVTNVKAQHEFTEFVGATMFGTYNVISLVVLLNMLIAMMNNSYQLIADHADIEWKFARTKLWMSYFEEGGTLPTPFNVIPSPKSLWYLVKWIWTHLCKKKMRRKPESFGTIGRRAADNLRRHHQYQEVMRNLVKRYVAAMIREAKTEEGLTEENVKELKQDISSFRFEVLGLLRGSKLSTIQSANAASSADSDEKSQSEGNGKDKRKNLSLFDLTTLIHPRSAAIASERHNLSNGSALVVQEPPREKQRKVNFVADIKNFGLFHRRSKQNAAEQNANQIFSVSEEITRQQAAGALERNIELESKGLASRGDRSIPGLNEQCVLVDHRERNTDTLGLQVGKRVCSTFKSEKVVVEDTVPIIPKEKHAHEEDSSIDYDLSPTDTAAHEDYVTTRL
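System: stable TRPC4beta/mu-opioid receptor HEK293 cells; Dosing: single-point compound dosing; Measured by: Fluo4 Ca2+ flux fluorescence; Read-out basis: per-well B score of integrated baseline-normalized Fluo4 ratio.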
TRPC4 PAM – allosteric potentiators of mouse TRPC4 channel. AID 2227. 0.42% of 310,000 active. B-score at 10 µM. Q9QUQ5. HEK293 TRPC4beta/mu-opioid, DAMGO EC20, Fluo-4 Ca2+ flux; hits give high values;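 active = B-score of calcium response area above 5 SD of library B-scores, with initial fluorescence ratio within 5 SD of library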;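 note: B-score of integrated fluorescence ratio over time as area under calcium response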
TRPC4 act – opens the mouse TRPC4 cation channel; Q9QUQ5; HEK293 TRPC4beta/mu-opioid, Fluo4 calcium fluorescence; hits give high values; B-score at 10 µM; 0.49% of 310,000 active;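 active = B-score above 5 SD of library B-scores, and initial fluorescence ratio not above library mean plus 5 SD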;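 note: positive B-score marks a calcium rise read as TRPC4 activation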
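Assay system – TRPC4beta and mu-opioid receptor HEK293 stable cells · Measured by – Fluo4 fluorescence, kinetic · Schedule – dye loading 45 min room temperature, 110 s kinetic read · Read-out – B-scored integrated calcium fluorescence ratio · Controls – buffer and maximal DAMGO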
TRPC6 inh – blocks the mouse TRPC6 cation channel; HEK293-TRPC6, membrane potential dye, ACh-evoked depolarization; hits give low values; 1.1% of 310,000 active; B-score at 10 µM;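 active = B-score under library mean minus 3 SD, initial fluorescence not abnormally high, positive integrated signal ratio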;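 note: B-score derived from integrated fluorescence ratio over the kinetic read; more negative B-score means stronger inhibition of depolarization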
TRPC6 activator – activators of mouse TRPC6 channel; HEK293-TRPC6 membrane potential dye fluorescence; hits give high values; B-score at 10 µM; 0.13% of 310,000 active;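 active = B-score of the integrated fluorescence ratio above library mean plus 3 SD, and starting fluorescence ratio within library mean plus 5 SD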;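 note: higher score means more depolarization so channel activation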
TRPC4 spec 2 – mouse TRPC4 off-target activity of TRPC6 inhibitors, second screen. shares compounds with TRPC6 inh. HEK293 TRPC4/MOR, membrane potential dye fluorescence; channel activated by saturating DAMGO dose. inhibition, % at 10 µM. 42% of 920 active. AID 2776;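 active = compounds whose fluorescence signal differed from control wells by over 3 SD, either direction, in both duplicate plates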
TRPC4 spec – tests whether TRPC6 inhibitors also affect mouse TRPC4 | shares compounds with TRPC6 inh | HEK293 TRPC4/mu-opioid, membrane potential fluorescence | activity change, negative = inhibition, % at 10 µM | 61% of 920 active;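 active = rise or fall in signal beyond 3 SD of buffer-only wells in both replicate plates, either sign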;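 note: integrated kinetic ratio of fluorescence range over baseline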
HEK293 MPD ctr 2-1 – parental HEK293 nonspecific activity of TRPC6 inhibitors, second screen; parental HEK293 membrane potential dye fluorescence; maximal acetylcholine challenge after compound addition; shares compounds with TRPC6 inh; 31% of 920 active; signal change vs control, % at 10 µM; AID 2779;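 active = membrane potential signal moving either way by over 3 SD of the maximum-effect control, in both duplicate plates, meaning non-specific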
HEK293 MPD ctr-1 – counter-screen for TRPC6 inhibitors: effect in parental HEK293 cells. 60% of 920 active. parental HEK293 membrane potential dye fluorescence. shares compounds with TRPC6 inh. membrane potential signal change, % at 10 µM;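 active = membrane potential signal shifting up or down by more than 3 SD of buffer-only wells, on both duplicate plates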
HEK293 MPD ctr-2 – counter-screen for TRPC6 modulators: effect in parental HEK293 cells. shares compounds with TRPC6 inh. membrane potential dye fluorescence. membrane potential signal change, % at 10 µM. 51% of 2,400 active. AID 488924;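 active = membrane potential signal moves up or down beyond 5 SD from buffer-only wells, on both duplicate plates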
HEK293 MPD ctr 2-2 – second check of TRPC6 modulator effects in parental HEK293 cells; shares compounds with TRPC6 inh; membrane potential dye fluorescence; after compound, maximal acetylcholine stimulation; inhibition, % at 10 µM; 14% of 2,400 active; AID 488926;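 active = membrane potential signal drops by more than 5 SD from the mean control signal, in both duplicate plates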;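 note: plate controls were acetylcholine ECmax control wells for no effect and buffer only wells for full effect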
TRPC4/MOR mod – mouse TRPC4 off-target activity of TRPC6 modulators; shares compounds with TRPC6 inh; HEK293 TRPC4/mu-opioid, membrane potential fluorescence; percent change from control (negative = decrease, positive = increase), % at 10 µM; 69% of 2,400 active;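 active = membrane potential signal moved up or down beyond 5 SD of buffer control wells, in both duplicate plates, actives on both sides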;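 note: plate controls were assay buffer wells for no effect and DAMGO maximal-effect wells for full effect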
TRPC4 ctr inh 2 – mouse TRPC4 off-target activity of TRPC6 modulators, second screen | shares compounds with TRPC6 inh | HEK293 TRPC4/mu-opioid, membrane potential dye fluorescence; stimulated with maximal-effect DAMGO | inhibition, % at 10 µM | 55% of 2,400 active;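 active = drop in membrane potential signal beyond 5 SD of the control wells in both duplicate plates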;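 note: TRPC4 counter screen for TRPC6 hits run under conditions tuned for TRPC6 not TRPC4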
TRPC6 inh conf – confirmation of mouse TRPC6 inhibitors | 43% of 3,300 active | HEK293-TRPC6, membrane potential dye, ACh-evoked depolarization | shares compounds with TRPC6 inh | inhibition, % at 10 µM;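 active = fluorescence ratio falls more than 5 SD below the full-stimulation control mean, in both duplicate runs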;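 note: integrated fluorescence ratio of peak minus minimum over baseline after agonist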
TRPC6 act conf – confirmation of mouse TRPC6 activators | 11% of 2,800 active | activation, % at 10 µM | shares compounds with TRPC6 inh | AID 488961 | HEK293-TRPC6 membrane potential dye fluorescence, FDSS;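 active = ratio signal rise beyond 5 SD above unstimulated control wells' mean, seen in both duplicate runs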;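 note: plate controls were buffer EC0 wells for no effect and acetylcholine ECmax response for full effect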
Numbers without * were called inactive; i = inactive; . = no result given. A selection: hits, their analogues and other compounds. The true share with any hit is near 2.3%.

SMILES	TRPC4 block	TRPC4 PAM	TRPC4 act	TRPC6 inh	TRPC6 activator	HEK293 MPD ctr-2	HEK293 MPD ctr 2-2	TRPC4/MOR mod	TRPC4 ctr inh 2	TRPC6 inh conf	TRPC6 act conf	others
Cc1cc(N2CCCCC2)nc2ccc(NC(=O)CCC(=O)NCCC(C)C)cc12	i	i	i	-8*	i	.	.	.	.	i	i	TRPC4 spec 2=i;TRPC4 spec=-16%*;HEK293 MPD ctr 2-1=224%*;HEK293 MPD ctr-1=-228%*
CC(C)CCN1CCC(n2nccc2NC(=O)c2ccc3c(c2)OCO3)CC1	i	i	i	i	i	.	.	.	.	.	.
COc1cccc(C2CC(C(F)(F)F)n3ncc(C(=O)NCC4CCCO4)c3N2)c1 (stereo not drawn)	i	i	i	-5.6*	i	i	i	i	i	i	i
COc1ccc(NC(=O)CN(C)C(=O)c2c(C)nn(Cc3ccccc3)c2C)cc1	i	i	i	i	i	.	.	.	.	.	.
COc1cc(/C=C2\C(C)=C(C#N)c3nc(N)c(C#N)c(C)c32)ccc1OCC(=O)O	i	i	i	i	i	.	.	.	.	.	.
CC(=O)N(c1ccc(Cl)cc1)c1cn(C(C)=O)c2ccccc12	i	i	i	i	i	.	.	.	.	.	.
Fc1ccc(COc2ccc(Br)cc2CNCC2CCCO2)cc1 (stereo not drawn)	i	i	i	i	i	.	.	.	.	.	.
Cn1c(=O)c2sccc2n(Cc2cccc(Br)c2)c1=O	i	i	i	i	i	.	.	.	.	.	.
COc1ccccc1Nc1nc(N)nc(CN2CCC(Cc3ccccc3)CC2)n1	i	i	i	-6.5*	i	100%*	i	i	84%*	47%*	.
C/C(=N\Nc1nc2ccccc2[nH]1)c1ccc(Cl)s1	i	i	i	i	i	.	.	.	.	.	.
COc1ccc(NC(=O)COC(=O)CCc2cc(OC)c(OC)c(OC)c2)c([N+](=O)[O-])c1	i	i	i	i	i	.	.	.	.	.	.
Cc1cccn2c(=O)c3cc(C(=O)NC4CCCC4)c(=N)n(C4CCCC4)c3nc12	i	i	i	-5.2*	i	-151%*	i	-54%*	48%*	49%*	i
O=C1C=C(O)CC(c2ccc(Cl)cc2)C1 (stereo not drawn)	i	i	i	i	i	.	.	.	.	.	.
C#CC[N+]1(CC#Cc2ccccc2)CCCCC1	i	i	i	i	i	.	.	.	.	.	.
CN(C)CCCOC(=O)C1c2ccccc2Oc2ccccc21	i	i	i	-8.5*	i	.	.	.	.	63%*	.	TRPC4 spec 2=i;TRPC4 spec=7.3%*;HEK293 MPD ctr 2-1=28%*;HEK293 MPD ctr-1=7.4%*
CCN(CC)CC(O)COc1ccc2c(c1)c(C(C)=O)c(C)n2-c1ccccc1 (stereo not drawn)	i	i	i	-5.5*	i	i	i	i	74%*	50%*	i
O=S(=O)(c1ccc(F)cc1)N1CCN(S(=O)(=O)c2cccs2)CC1	i	i	i	i	i	.	.	.	.	.	.
Cc1ccc(S(=O)(=O)N2CCN(C(=O)c3ccccc3)CC2)cc1	i	i	i	-12*	15*	i	i	i	i	66%*	98%*
CN1CCCc2cc(C=O)ccc21	i	i	i	-7.9*	i	.	.	.	.	i	i	TRPC4 spec 2=i;TRPC4 spec=-8.7%*;HEK293 MPD ctr 2-1=i;HEK293 MPD ctr-1=i
Cc1ccc(-c2cc(C(=O)Nc3cc(C)on3)c3ccccc3n2)cc1	i	i	i	i	i	.	.	.	.	.	.
O=C(CSC1=NS(=O)(=O)c2cc(Cl)ccc2N1)NCCc1ccccc1	i	i	i	i	i	.	.	.	.	.	.
CCN1CCCC1CNC(=O)c1ccc(Sc2ccccc2Cl)c([N+](=O)[O-])c1 (stereo not drawn)	i	i	i	-7.1*	i	i	i	i	44%*	42%*	i
O=C(Nc1ccnn1C1CCN(Cc2ccc(CO)o2)CC1)c1ccccc1	i	i	i	i	i	.	.	.	.	.	.
O=C(NCCCN1CCOCC1)C(=O)N/N=C/c1ccc2c(c1)OCO2	i	i	i	-8.3*	i	.	.	.	.	i	i	TRPC4 spec 2=i;TRPC4 spec=i;HEK293 MPD ctr 2-1=i;HEK293 MPD ctr-1=i
CCOC(=O)c1cnc2ccccc2c1NCCO	i	i	i	-5.6*	i	-108%*	i	-14%*	40%*	49%*	i
SMILES	TRPC4 block	TRPC4 PAM	TRPC4 act	TRPC6 inh	TRPC6 activator	HEK293 MPD ctr-2	HEK293 MPD ctr 2-2	TRPC4/MOR mod	TRPC4 ctr inh 2	TRPC6 inh conf	TRPC6 act conf	others
Cn1c(SCC(=O)N2CCOCC2)nc2c(c1=O)SCC2	i	i	i	i	i	.	.	.	.	.	.
Cc1cc(C)c(NC2=NCC(=O)N2C2CCCCC2)c(C)c1	i	i	i	i	i	.	.	.	.	.	.
COc1ccccc1C(=O)C1CCCN(C(=O)c2cn3cc(Cl)ccc3n2)C1 (stereo not drawn)	i	i	i	-8.2*	i	.	.	.	.	i	i	TRPC4 spec 2=i;TRPC4 spec=0.1%*;HEK293 MPD ctr 2-1=i;HEK293 MPD ctr-1=0.3%*
CC(C)C(=O)Nc1cc2c3c(c1)CCN3C(=O)CC2	i	i	i	i	i	.	.	.	.	.	.
COc1cc(Nc2c3ccccc3nc3ccccc23)cc(OC)c1OC	i	i	i	-7.1*	i	-132%*	i	-38%*	60%*	i	i
O=C(c1ccc(C(F)(F)F)cc1)N1CCC(=O)N(C(COCc2ccccc2)Cc2ccccc2)CC1 (stereo not drawn)	i	i	i	i	i	.	.	.	.	.	.
